Data set [1] can be described thus: The compound was tested for toxicity in Vero cells. The settings on record: Chlorocebus sabaeus (African green monkey). Format: cell-based.
Data set [2] deals with Vero. The data set is described as follows: Antiviral activity against Vero cells, infected with HSV-1. Format: functional, cell-based. As to conditions: Chlorocebus sabaeus. The method, boiled down:
(§1)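 Plaque reduction assay in Vero cells infected with HSV-1 strain F. Median effective concentration taken from the concentration-response curve by the Chou–Talalay median-effect method.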

The nature of data set [3]: Antiviral activity against human peripheral blood mononuclear cells, infected with HIV-1(strain LAV). It is filed as functional. The method, boiled down: (§2)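 Primary human PBM cells infected with virus and exposed to compound. Virus in cell supernatant was quantified on day 6 post-infection by reverse transcriptase assay using poly(rA)n-oligo(dT)12-18 template-primer on disrupted virions. EC50 derived from the concentration-response curve by the Chou–Talalay median-effect method.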

Data set [4] can be described thus: Antiviral activity against human peripheral blood mononuclear cells, infected with HIV-2(strain ROD-2). Format: functional. The method, boiled down:
(§3)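 Human PBM cells were infected with HIV-1 strain LAV or HIV-2 strain ROD-2. On day 6 after infection, virus in the cell supernatant was quantitated by reverse transcriptase assay using poly(rA)n-oligo(dT)12-18 as template-primer. EC50 was derived from the concentration-response curve by the Chou–Talalay median-effect method.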

A short description of data set [5]: The compound was tested for toxicity in peripheral blood mononuclear cells. Format: functional, Homo sapiens.
For data set [6], the system named is Vero. The data set is described as follows: Antiviral activity against Vero cells, infected with HSV-1. It is filed as functional, cell-based. The settings on record: Chlorocebus sabaeus. The method, boiled down: as §1
In another data set the test system is Nucleic Acid. The data set is described as follows: Inhibitory activity against DNA polymerase-alpha derived from peripheral blood mononuclear cells. On the set-up: species or system Homo sapiens. The method, boiled down:
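Selectivity counter-screen against DNA polymerase α purified from human PBM cells. Median inhibitory concentration derived from the concentration-response curve by the Chou–Talalay median-effect method.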

Data set [7] can be described thus: The compound was tested for toxicity in Vero cells. It is filed as cell-based. As to conditions: Chlorocebus sabaeus (African green monkey).
Data set [8] can be described thus: Antiviral activity against human peripheral blood mononuclear cells, infected with HIV-1(strain LAV). Format: functional. The method, boiled down: as §3
A short description of data set [9]: The compound was tested for toxicity in peripheral blood mononuclear cells. It is filed as functional, Homo sapiens.
The nature of data set [10]: Antiviral activity against human peripheral blood mononuclear cells, infected with HIV-2(strain ROD-2). It is filed as functional. The method, boiled down: as §2
Data set [11] deals with T1, Human immunodeficiency virus type 1 reverse transcriptase (Human immunodeficiency virus 1, UniProt Q72547). Put plainly: Inhibition of HIV-1 reverse transcriptase.
The target in data set [12] is T1, Human immunodeficiency virus type 1 reverse transcriptase. The data set is described as follows: Inhibition of HIV-1 reverse transcriptase recombinant p66.

On to `O=c1[nH]c(=O)n(COCCO)cc1Cl`, for which, in data set [1], the IC50 (in general, the concentration at which inhibition is half-maximal) is more than 100 µM. For the same molecule, the EC50 (in the data set with Vero [2]; in [3]) was more than 100 µM throughout.
Regarding `O=c1[nH]c(=O)n(COCCO)c([Se]c2ccccc2)c1Cl`, the EC50 (in general, the concentration giving half of the maximal effect) was 7.9 µM in data set [4], more than 100 µM in the data set with Vero [6] and 3.1 µM in [8]. Also, the IC50 in data set [5] was more than 100 µM; with Nucleic Acid, more than 100 µM; in [7], 7.5 µM.
Regarding `Cc1c([Se]c2ccccc2)n(COCCO)c(=O)[nH]c1=O`, the EC50 in data set [4] was 25.6 µM; in the data set on Vero [6], more than 100 µM; in data set [8], 0.96 µM. Besides, the 50% inhibitory concentration (IC50) was more than 200 µM in data set [5], more than 100 µM in the data set with Nucleic Acid and more than 100 µM in [7].
As to `Cc1c([Se]c2ccccc2)n(COCCO)c(=S)[nH]c1=O`, the EC50 was 5.8 µM in [4], more than 100 µM in the data set with Vero [6] and 2.8 µM in data set [8]. Also, the IC50 in data set [5] was more than 100 µM; in the data set with Nucleic Acid it was more than 100 µM; in data set [7], 60.7 µM.
On to `O=c1ccn(COCCO)c(=O)[nH]1`, for which the IC50 in data set [5] and in data set [7] was more than 100 µM each time. Besides, the EC50 (in the data set on Vero [6]; in data set [8]) was more than 100 µM throughout.
On to `O=c1cc([Se]c2ccccc2)n(COCCO)c(=O)[nH]1`, for which the EC50 in data set [4] is 9.6 µM; in the data set with Vero [6], more than 200 µM; in data set [8] it was 13 µM. For the same molecule, the IC50 (in [5]; in the data set with Nucleic Acid; in data set [7]) was more than 100 µM in each case.
For `Cc1cn(COCCO)c(=O)[nH]c1=O`, the IC50 in data set [1] and in [9] was more than 100 µM each time. Also, the EC50 (in the data set with Vero [2]; in data set [3]) was more than 100 µM throughout.
For `O=c1[nH]c(=O)n(COCCO)cc1F`, the figures for the half-inhibitory concentration (IC50) in data set [1] and in [9] were more than 100 µM and 67 µM, respectively. The concentration giving a half-maximal response (EC50) (in the data set with Vero [2]; in data set [3]) was more than 100 µM each time.
Take `O=c1[nH]c(=O)n(COCCO)cc1Br`: the results for the IC50 in data set [1] and in data set [9] were more than 100 µM and 100 µM, respectively. For the same molecule, the EC50 (in the data set on Vero [2]; in data set [3]) was more than 100 µM throughout.
Regarding `Cc1cn(COCCO)c(=S)[nH]c1=O`, the IC50 in data set [1] and in [9] was more than 100 µM in each case. Moreover, the EC50 (in the data set on Vero [2]; in [3]) was more than 100 µM throughout.
With `O=c1[nH]c(=O)n(COCCO)c([Se]c2ccccc2)c1F`, the results for the EC50 (in data set [4]; with Vero [6]; in [8]) were 9.1 µM, more than 100 µM and 2 µM, respectively. The half-inhibitory concentration (IC50) was more than 100 µM in [5], more than 100 µM with Nucleic Acid and 25.7 µM in data set [7].
Consider `O=c1[nH]c(=O)n(COCCO)c([Se]c2ccccc2)c1Br`, for which the results for the EC50 (in data set [4]; in the data set with Vero [6]; in [8]) were 2 µM, more than 100 µM and 3.7 µM, respectively. Besides, the IC50 is more than 100 µM in [5], more than 100 µM in the data set with Nucleic Acid and 8.2 µM in data set [7].
For the molecule `Cc1c(Sc2ccccc2)n(COCCO)c(=O)[nH]c1=O` [HEPT], the half-maximal inhibitory concentration (IC50) in [1] was more than 100 µM; in [11] it was 17.5 µM; with Nucleic Acid it was more than 100 µM; in [9] it was more than 100 µM. Also, the 50% effective concentration (EC50) in data set [10] was more than 100 µM; in the data set on Vero [2], more than 100 µM; in [3], 5.3 µM.
For `Cc1cn([C@H]2C[C@H](N=[N+]=[N-])[C@@H](CO)O2)c(=O)[nH]c1=O` [ZIDOVUDINE], the EC50 in data set [4] is less than 0.002 µM; with Vero [6], more than 100 µM; in data set [8] it was 0.004 µM. In addition, the IC50 is more than 100 µM in data set [5], more than 100 µM in the data set on Nucleic Acid, 26 µM in data set [7] and less than 0.1 µM in data set [12].

The values above are taken from ChEMBL document CHEMBL1125914, “Activity of acyclic 6-(phenylselenenyl)pyrimidine nucleosides against human immunodeficiency viruses in primary lymphocytes” (J Med Chem, 1991).
